Activity calls are given as the source filed them. The rule behind the calls is not given here.
Columns and labels:
RAW264.7 [1] = assay: Antiinflammatory activity in TNFalpha-stimulated mouse RAW264.7 cells assessed as reduction in cell count at 3 uM after 20 hrs relative to control; assay type: functional; parameters: scale not given: the % may be the effect or the level left
Summary of the method: (§1)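 RAW264.7 cells were kept in DMEM/10% FBS and subcultured by scraping. They were plated at 50,000 per well with TNFα (10 nM) for 20 hrs at 37°C, 5% CO2, then switched to serum-free DMEM for 2 hrs of treatment. Cell numbers were compared with the vehicle control.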

RAW264.7 [2] = assay: Antiinflammatory activity in TNFalpha-stimulated mouse RAW264.7 cells assessed as reduction in cell count at 0.3 uM after 20 hrs relative to control; assay type: functional; parameters: scale not given: the % may be the effect or the level left; summary of the method: as §1
RAW264.7 [3] = assay: Antiinflammatory activity in TNFalpha-stimulated mouse RAW264.7 cells assessed as PGJ level at 3 uM after 20 hrs by ELISA; assay type: functional
Summary of the method: (§2)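 Mouse RAW264.7 macrophages were grown in DMEM with 10% FBS and passaged by scraping without trypsin. Cells were seeded at 50,000 per well in DMEM+FCS with TNFα (10 nM) and incubated 20 hrs at 37°C, 5% CO2. Medium was then changed to serum-free DMEM, cells were treated for 2 hrs, and PGJ in the medium was measured by ELISA. DMSO was the vehicle control.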

RAW264.7 [4] = assay: Cytotoxicity in mouse RAW264.7 cells assessed as decrease in cell viability at 0.3 to 10 uM after 20 hrs; assay type: cell-based; details: raw264.7, 20 h
RAW264.7 [5] = assay: Antiinflammatory activity in TNFalpha-stimulated mouse RAW264.7 cells assessed as PGJ level at 0.3 uM after 20 hrs by ELISA; assay type: functional; summary of the method: as §2
RAW264.7 [6] = assay: Antiinflammatory activity in TNFalpha-stimulated mouse RAW264.7 cells assessed as PGJ level at 1 uM after 20 hrs by ELISA; assay type: functional; summary of the method: as §2
RAW264.7 [7] = assay: Antiinflammatory activity in TNFalpha-stimulated mouse RAW264.7 cells assessed as reduction in cell count at 1 uM after 20 hrs relative to control; assay type: functional; parameters: scale not given: the % may be the effect or the level left; summary of the method: as §1
RAW264.7 [8] = assay: Antiinflammatory activity in TNFalpha-stimulated mouse RAW264.7 cells assessed as PGJ level at 10 uM after 20 hrs by ELISA; assay type: functional; summary of the method: as §2
RAW264.7 [9] = assay: Antiinflammatory activity in TNFalpha-stimulated mouse RAW264.7 cells assessed as reduction in cell count at 10 uM after 20 hrs relative to control; assay type: functional; parameters: scale not given: the % may be the effect or the level left; summary of the method: as §1
RAW264.7 [10] = assay: Antiinflammatory activity in TNFalpha-stimulated mouse RAW264.7 cells assessed as cell count at 0.3 uM after 20 hrs relative to control; assay type: functional; summary of the method: as §1
RAW264.7 [11] = assay: Antiinflammatory activity in TNFalpha-stimulated mouse RAW264.7 cells assessed as PGJ level at 0.5 uM after 20 hrs by ELISA; assay type: functional; summary of the method: as §2
Mus musculus [12] = assay: Antiinflammatory activity in mouse peritonitis model assessed as accumulation of PGJ per 10^3 peritoneal cells at 0.3 to 20 mg/kg, po after 3 hrs by ELISA; assay type: functional, organism-based
Summary of the method: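 Mice were dosed by mouth in safflower oil (0.3–20 mg/kg); the safflower oil vehicle served as control. After 30 min they received 1 ml of 8% thioglycollate medium i.p. Peritoneal cells were harvested, cultured for 18 hrs, and PGJ in the medium was measured by ELISA. N=4.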

RAW264.7 [13] = assay: Antiinflammatory activity in TNFalpha-stimulated mouse RAW264.7 cells assessed as PGJ level at 5 uM after 20 hrs by ELISA; assay type: functional; summary of the method: as §2
RAW264.7 [14] = assay: Antiinflammatory activity in TNFalpha-stimulated mouse RAW264.7 cells assessed as PGJ level at 2.5 uM after 20 hrs by ELISA; assay type: functional; summary of the method: as §2
Mus musculus [15] = assay: Antiinflammatory activity in po dosed mouse peritonitis model assessed as inhibition of thiglycollate-induced migration of leukocytes into the peritoneal cavity administered 30 mins prior to thiglycollate-challenge; assay type: functional
Summary of the method: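 Oral doses of 0.3–20 mg/kg in safflower oil were given to mice; controls received safflower oil. Thirty minutes later, 1 ml of sterile-filtered 8% thioglycollate medium was injected i.p. After 3 hrs, peritoneal cells were harvested, erythrocytes were lysed for 2 min, cells were resuspended in PBS/BSA, and differential leukocyte counts were made. N=8.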

In the case of `CCCCC/C=C\C/C=C\CCCCCCCC(=O)N[C@@H](C)C(=O)O`, the Activity (RAW264.7 [1]) was 68.5%, the Activity (RAW264.7 [2]) was 55.6% and the Activity (RAW264.7 [3]) was less than 16 pg/mL. For the same compound, the Activity (RAW264.7 [4]) was “Non-toxic”, the Activity (RAW264.7 [5]) was less than 16 pg/mL and the Activity (RAW264.7 [6]) was less than 16 pg/mL. It also gave an Activity (RAW264.7 [7]) of 74.3%, an Activity (RAW264.7 [8]) of 30.3 pg/mL and an Activity (RAW264.7 [9]) of 55.5%.

`CCCCC/C=C\C/C=C\C/C=C\C/C=C\CCCC(=O)NCC(=O)O` [ARACHIDONOYL GLYCINE] gave an Activity (RAW264.7 [6]) of less than 16 pg/mL and an Activity (RAW264.7 [8]) of 6847 pg/mL.

`CCCCC/C=C\C/C=C\CCCCCCCC(=O)N[C@H](C)C(=O)O` was tested, and the Activity (RAW264.7 [1]) was 33.9%, the Activity (RAW264.7 [3]) was 233 pg/mL and the Activity (RAW264.7 [4]) was “Non-toxic”. The Activity (RAW264.7 [5]) was less than 16 pg/mL, the Activity (RAW264.7 [6]) was 18 pg/mL and the Activity (RAW264.7 [10]) was 136%. It also gave an Activity (RAW264.7 [7]) of 65.9%, an Activity (RAW264.7 [8]) of 1580 pg/mL and an Activity (RAW264.7 [9]) of 30.5%.

In the case of `CCCCC/C=C\C/C=C\CCCCCCCC(=O)NCC(=O)O` [LINOLEOYL GLYCINE], the Activity (RAW264.7 [11]) was less than 16 pg/mL, the Activity (Mus musculus [12]) was “Active” and the Activity (RAW264.7 [13]) was 3907 pg/mL. For the same compound, the Activity (RAW264.7 [6]) was 177 pg/mL, the Activity (RAW264.7 [8]) was 7315 pg/mL and the Activity (RAW264.7 [14]) was 1843 pg/mL. It also gave an ED50 (Mus musculus [15]) of less than 0.3 mg/kg.

Source: ChEMBL document CHEMBL1938392, “N-Amino acid linoleoyl conjugates: anti-inflammatory activities” (Bioorg Med Chem Lett, 2012)
